{"data": "Measurements gathered from unrelated publications", "observed": "cell growth or viability"}
{"Structure (SMILES)": "FC1CCN(C2(CNCc3ccc(-c4ccccc4Cl)o3)COC2)C1 (stereo not drawn)", "cell line": "T98G", "concentration": "30 µM", "time": "48 h", "quantity": "viability", "value": "53.1%"}
{"Structure (SMILES)": "COc1c(OCCCN2CCOCC2)ccc2c1N=C(NC(=O)c1sc(C)nc1C)N1CCN=C21", "cell line": "KPL4", "quantity": "EC50", "value": "86 nM"}
{"Structure (SMILES)": "Cc1[nH]c(C)c(-c2ccc(-c3ccc(Cl)cc3)nc2)c(=O)c1Cl", "cell line": "HEK293", "quantity": "IC50", "value": "> 10000 nM"}
{"Structure (SMILES)": "c1cc2c(cc1CNCC1(N3CCCC3)COC1)OCCO2", "cell line": "GBM6", "concentration": "30 µM", "time": "48 h", "quantity": "viability", "value": "101%"}
{"Structure (SMILES)": "CC(=O)c1c(C)c2cnc(Nc3ccc(N4CCNCC4)cn3)nc2n(C2CCCC2)c1=O", "cell line": "HCC1428", "method": "resazurin", "quantity": "GI50", "value": "600 nM"}
{"Structure (SMILES)": "CCN(c1cc(-c2ccc(CN3CCOCC3)cc2)cc(C(=O)NCc2c(C)cc(C)[nH]c2=O)c1C)C1CCOCC1", "cell line": "KARPAS-422", "time": "8 days", "quantity": "GI50", "value": "250 nM"}
{"Structure (SMILES)": "CCCCCCCc1ccc(-c2c(C)[nH]c(C)c(Cl)c2=O)cn1", "cell line": "HEK293", "quantity": "IC50", "value": "> 10000 nM"}
{"Structure (SMILES)": "COc1cc(N(C)CCN(C)C)c(NC(=O)/C=C/C(C)C)cc1Nc1nc(N2CCc3sccc3C2)c2sccc2n1", "cell line": "NCI-H1975", "method": "MTT", "quantity": "IC50", "value": "15600 nM"}
{"Structure (SMILES)": "CCCCc1n(Cc2ccc3ccccc3n2)cc[n+]1Cc1ccc2ccccc2n1", "cell line": "NCI-H322M", "method": "SRB", "quantity": "TGI", "value": "16300 nM"}
{"Structure (SMILES)": "Cc1cc(=O)c(-c2ccc(Oc3ccc(C(F)(F)F)cc3)cc2)c(C)n1O", "cell line": "HEK293", "quantity": "IC50", "value": "> 10000 nM"}
{"Structure (SMILES)": "FC1CCN(C2(CNCc3ccc(-c4ccccc4)o3)COC2)C1 (stereo not drawn)", "cell line": "GBM6", "concentration": "30 µM", "time": "48 h", "quantity": "viability", "value": "72.7%"}
{"Structure (SMILES)": "C=CC(=O)Nc1cc(Nc2nc(Nc3cnn(C)c3)c3sccc3n2)c(OC)cc1N(C)CCN(C)C", "cell line": "NCI-H1975", "method": "MTT", "quantity": "IC50", "value": "4540 nM"}
{"Structure (SMILES)": "COc1ccc(-c2ccc(-c3ccc(C(=N)N)nc3)s2)cc1", "cell line": "SK-MEL-28", "method": "SRB", "quantity": "GI50", "value": "1750 nM"}
{"Structure (SMILES)": "COc1cc(N(C)CCN(C)C)c(NC(=O)C=C(C)C)cc1Nc1nc(N2CCc3sccc3C2)c2sccc2n1", "cell line": "NCI-H1975", "method": "MTT", "quantity": "IC50", "value": "9930 nM"}
{"Structure (SMILES)": "Fc1ccc2[nH]cc(CNCC3(N4CCC(F)C4)COC3)c2c1 (stereo not drawn)", "cell line": "GBM6", "concentration": "30 µM", "time": "48 h", "quantity": "viability", "value": "77.6%"}
{"Structure (SMILES)": "CCC(=O)Nc1cc(Nc2nc(N3CCc4sccc4C3)c3cccnc3n2)c(OC)cc1N1CCN(CC)CC1", "cell line": "NCI-H1975", "method": "MTT", "quantity": "IC50", "value": "198 nM"}
{"Structure (SMILES)": "Fc1ccc2c(CNCC3(N4CCC(F)C4)COC3)c[nH]c2c1 (stereo not drawn)", "cell line": "GBM6", "concentration": "30 µM", "time": "48 h", "quantity": "viability", "value": "85.6%"}
{"Structure (SMILES)": "C=CC(=O)Nc1cc(Nc2nc(N3CCc4sccc4C3)c3cccnc3n2)c(OC)cc1N1CCN(CC)CC1", "cell line": "NCI-H1975", "method": "MTT", "quantity": "IC50", "value": "1360 nM"}
{"Structure (SMILES)": "Cc1[nH]c(C)c(-c2ccc(-c3ccc(F)cc3)cc2)c(=O)c1Br", "cell line": "HEK293", "quantity": "IC50", "value": "> 10000 nM"}
{"Structure (SMILES)": "c1cc2cc(CNCC3(N4CCCC4)COC3)ccc2[nH]1", "cell line": "T98G", "concentration": "30 µM", "time": "48 h", "quantity": "viability", "value": "98.2%"}
{"Structure (SMILES)": "C=CC(=O)N1CCC[C@@H](n2nc(-c3ccc(Oc4ccccc4)cc3)c3c(N)ncnc32)C1", "cell line": "Rec1", "method": "ATP luminescence", "time": "72 h", "quantity": "GI50", "value": "3300 nM"}
{"Structure (SMILES)": "COc1cc(-c2ccc(-c3ccc(C(=N)N)nc3)s2)cc(OC)c1OC", "cell line": "SF-539", "method": "SRB", "quantity": "GI50", "value": "1610 nM"}
{"Structure (SMILES)": "c1ccc(-c2n(Cc3ccc4ccccc4c3)cc[n+]2Cc2ccc3ccccc3c2)cc1", "cell line": "NCI-H322M", "method": "SRB", "quantity": "TGI", "value": "2820 nM"}
{"Structure (SMILES)": "c1ccc(-c2ccc(CNCC3(N4CCCC4)COC3)s2)cc1", "cell line": "GBM6", "concentration": "30 µM", "time": "48 h", "quantity": "viability", "value": "52.6%"}
{"Structure (SMILES)": "CC#CC(=O)N1CC[C@@H](n2cc(-c3ccc(Oc4c(F)cccc4F)cc3)c3c(N)n[nH]c(=O)c32)C1", "cell line": "KARPAS-422", "method": "ATP luminescence", "time": "72 h", "quantity": "GI50", "value": "12100 nM"}
{"Structure (SMILES)": "COc1ccc(-c2ccc(-c3ccc(C(=N)N)nc3)s2)cc1Cl", "cell line": "SK-MEL-28", "method": "SRB", "quantity": "GI50", "value": "1730 nM"}
{"Structure (SMILES)": "COc1cccc(Oc2ccccc2NC(=O)CNC(=O)c2cccc3ccccc23)c1", "cell line": "SF-539", "method": "SRB", "time": "48 h", "quantity": "GI50", "value": "224 nM"}
{"Structure (SMILES)": "O=C(c1cc(-c2ccco2)[nH]n1)N1CCN(S(=O)(=O)c2ccc(Br)cc2)CC1", "cell line": "HEK293", "quantity": "IC50", "value": "> 10000 nM"}
{"Structure (SMILES)": "Cn1cc(-c2cc(N3CCCCS3(=O)=O)ccc2Oc2ccc(F)cc2F)c2c(F)c[nH]c2c1=O", "cell line": "Rec1", "method": "CCK-8", "time": "72 h", "quantity": "GI50", "value": "15 nM"}
{"Structure (SMILES)": "Cc1n(Cc2ccc3ccccc3n2)cc[n+]1Cc1ccc2ccccc2c1", "cell line": "NCI-H322M", "method": "SRB", "quantity": "TGI", "value": "14700 nM"}
{"Structure (SMILES)": "O=C(c1cc(-c2ccccc2O)on1)N1CCN(C(c2ccccc2)c2ccccc2)CC1", "cell line": "HEK293", "quantity": "IC50", "value": "> 10000 nM"}
{"Structure (SMILES)": "CCC(=O)Nc1cc(Nc2nc(N3CCOCC3)c3sccc3n2)c(OC)cc1N(C)CCN(C)C", "cell line": "NCI-H1975", "method": "MTT", "quantity": "IC50", "value": "> 50000 nM"}
{"Structure (SMILES)": "Cc1[nH]c(C)c(-c2ccc(OCc3ccccc3C(F)(F)F)nc2)c(=O)c1Br", "cell line": "HEK293", "quantity": "IC50", "value": "> 10000 nM"}
{"Structure (SMILES)": "Cc1cccc2cc(CNCC3(N4CCCC4)COC3)cnc12", "cell line": "GBM6", "concentration": "30 µM", "time": "48 h", "quantity": "viability", "value": "104%"}
{"Structure (SMILES)": "C=CC(=O)Nc1cccc(Oc2nc(Nc3ccc(N4CCN(C)CC4)cc3)nc3ccsc23)c1", "cell line": "NCI-H1975", "method": "MTT", "quantity": "IC50", "value": "458 nM"}
{"Structure (SMILES)": "Clc1ccc2c(NN=Cc3cccs3)ccnc2c1", "cell line": "HEK293", "quantity": "IC50", "value": "> 10000 nM"}
